48 sequences from the EternaBench riboswitch data can be followed below.

As usually defined, the apparent Kd is a dissociation constant that holds for the conditions of the assay.

This data set concerns MS2 coat protein. Nature of the data set: apparent Kd, MS2 coat protein; higher = weaker binding; RNA-MaP array; FMN 200 µM where present. Put shortly: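 Designs were transcribed by stalled E. coli RNA polymerase on Illumina sequencing-chip clusters. They were titrated with SNAP-549-labelled MS2 coat protein from 0.7 or 1.5 nM, doubling to 3 µM, in 100 mM Tris-HCl pH 7.5, 80 mM KCl, 4 mM MgCl2, BSA, DTT, yeast tRNA and Tween-20, without and then with constant ligand. The apparent Kd is the median of filtered per-cluster fits after normalisation of green signal to red-channel RNA signal and control-cluster median Fmax.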

Where [1] appears, read: designed as: OFF switch for flavin mononucleotide, no ligand.
Setting [2] is: ligand present: flavin mononucleotide, designed as: OFF switch for flavin mononucleotide.
The mark [3] stands for this setting: designed as: ON switch for flavin mononucleotide, no ligand.
Setting [4] is: ligand present: flavin mononucleotide, designed as: ON switch for flavin mononucleotide.

In the case of “GUCUACAUGACAUGAGGAUCACCCAUGUGUUAUAUUUUUACUAAGGAUAUAUUUUUAAUGUUGAGAUAGAAGGUAGUUUCGGUC”, the “apparent Kd” value was 43 nM under setting [1] and 45.5 nM under setting [2].
The matching figures for “CUUUUGUGAGGAUAUCAGUAGUAGAACAAUAGUACUACUACUGAGAAGGCACAUGAGGAUCACCCAUGUUCCUU”: 16 nM and 35.6 nM.
Take “GACUGAUUGUAGAAGGUACUUGACUAUAUAUUUUAUUCAUAUAGACAUGAGGAUCACCCAUGUAGUAAGGAUAUACUUUUAACA”: the “apparent Kd” value reads like this: under setting [3], 9.31 nM; under setting [4], 6 nM.
Regarding “CAUUAAUUCAUUAUAUUAAUUUUACAGGAUAUGUAACAUGAGGAUCACCCAUGUAUUCUAGGUUAACAGAAGGGUAUUGCUUGU”, the “apparent Kd” value is 24.5 nM under setting [1] and 21.3 nM under setting [2].
Take “GGUCCACAUGAGGAUCACCCAUGUUAGGAUAUCUCGCCCGAGCCCAUAUGGGCCAGGCAGAGAAGGAAUGUGAA”: the “apparent Kd” value runs as follows: under setting [1], 23.7 nM; under setting [2], 23.5 nM.
As to “UAUUAGUGAGGAUAUGGUAAAGAUAAGAUGAUGAAAGAACUCCAGAAGGCACAUGAGGAUCACCCAUGUAGUAG”, the “apparent Kd” value under setting [1] stood at 21.8 nM and the “apparent Kd” value under setting [2] was 24.6 nM.
The matching figures for “UGUGAACAUGAGGAUCACCCAUGUGAGGAUAUACGAGCGUGAGAAAGAUAAAACGAGCGUAGAAGGCACAAGAA”: 75.1 nM and 102 nM.
Take “UGUCGGAGCAGAGGAUAUUACAUGAGGAUCACCCAUGUAUGAACCAAUAGCUGGAAACAGCAAUGUAAGAAGGCUGCUCCGCCA”: the “apparent Kd” value was determined as 11.8 nM under setting [1] and 187 nM under setting [2].
As for “ACAUGAGGAUCACCCAUGUUCACAUAGGAUAUUGAUUAUAUUGGUUUUAGAAUAGUAAUUAACCUCAAGAAGGAUGCCAGAUCU”, the “apparent Kd” value is, setting by setting: under setting [3], 13.7 nM; under setting [4], 10.1 nM.
Take “GCUAGUAUUGCAGGAUAUUGUGAAUAAUUAUUUCAAGAAGGGCAUAACAUGAGGAUCACCCAUGUCUUCCUUUUGAAUACUAGC”: the “apparent Kd” value runs as follows: under setting [1], 6.95 nM; under setting [2], 6.51 nM.
As to “UAGUGAUUGCAAGGAUAUGCUUAUGUUUAAUUUUAUUUAUUAUCUAACAUGAGGAUCACCCAUGUGCAGAAGGUGCUUGAUUUG”, the “apparent Kd” value by setting is: under setting [3], 63.4 nM; under setting [4], 53.4 nM.
The matching figures for “GUAGCAUACCGAGGAUAUUCAUACCGGAAACGGACAUGAGGAUCACCCAUGUGGCGAAAGCCUUAGGAGAAGGCGGAAUGCUAC”: 16.4 nM and 12.3 nM.
As for “CGCACGAGGCAAGGAUAUGCUGACAUGAGGAUCACCCAUGUGAGCAUGGGUCUGGUACGGGAUCAGCAGAAGGUGCACCGAGGU”, the “apparent Kd” value reads like this: under setting [1], 18.5 nM; under setting [2], 18.8 nM.
As to “AACAAUCUAUCUGAGGAUAUCAUGUCAAAGACAUGAGGAUCACCCAUGUACCAGGAAACUGGUUAUGAGAAGGCAGAUAGAUUGA”, the “apparent Kd” value is, setting by setting: under setting [3], 1260 nM; under setting [4], 54.8 nM.
“AAACCGCAAGGAUAUUGUGGCGCUGACAUGAGGAUCACCCAUGUGGUGCUAGUCCCGCUGCGAGAAGGUGUGUAAA”: the “apparent Kd” value was determined as 12.4 nM under setting [1] and 26.8 nM under setting [2].
On to “ACGUGACGUUAGGAUAUUAACUACCUGCCAUCUUAAGAAGGAACGACAUGAGGAUCACCCAUGUGAAUCCGCGA”, for which the “apparent Kd” value runs as follows: under setting [1], 26.7 nM; under setting [2], 27 nM.
On to “CAAUUGGCACAGAAGGGUGACAUGAGGAUCACCCAUGUAGCGUGGUACUCAGGAGGAACCACGCCACAGGAUAUGUGCGGGCAC”, for which the “apparent Kd” value runs as follows: under setting [3], 30.3 nM; under setting [4], 38.8 nM.
As to “UUUAAUUAGUAGAAGGACGGAGAGUAAGAAGUCGUAGGAUAUACAUAAGACAUGAGGAUCACCCAUGUGUGUAUGUUGGGUAGG”, the “apparent Kd” value worked out at 6.57 nM under setting [1] and 7.72 nM under setting [2].
“AGAAAACAUGAGGAUCACCCAUGUAGAAAUAUGGGAGGAUAUACAAAGACGAAAGUCGAGGUAGAAGGCCUAAAGA”: the “apparent Kd” value was determined as 100 nM under setting [3] and 23.4 nM under setting [4].
Regarding “UGCCAAGCAGGAUAUGCACGUAAUAACAUGAGGAUCACCCAUGUGACCGAUUUAUAUUCUGCAGAAGGGCUUGGUU”, the “apparent Kd” value runs as follows: under setting [1], 138 nM; under setting [2], 242 nM.
The matching figures for “GAGUGACAUGAGGAUCACCCAUGUGAGGAUAUCGGACGGACCUUGUUGGCUUCCGCCGCGAGAAGGCACAUCGG”: 201 nM and 45 nM.
For the sequence “CUCUUUGUUGAGGAUAUGCACCAGCUCACUGACGCAGAAGGCGACACAUGAGGAUCACCCAUGUCAGUUCGCGU”, the “apparent Kd” value by setting is: under setting [1], 17.4 nM; under setting [2], 21.5 nM.
Turning to “AAUUAUUAUUGAGGAUAUCGUAGUGAAACACUACGAGAAGGCGGUAUAAACAUGAGGAUCACCCAUGUGAGCCUGAUGCUUAUG”, the “apparent Kd” value reads like this: under setting [1], 28.9 nM; under setting [2], 58.9 nM.
The matching figures for “AAAUAGUUAGGAUAUACAUGAGGAUCACCCAUGUAGGGUUCAGUCAUGCAGAAAAUGCGUAGAAGGAACUAUCC”: 18.4 nM and 16.7 nM.
For the sequence “GAGUGGUGGAGAGGAUAUACAUUGUUAUUCACUGUAGAAGGUUCUAACAUGAGGAUCACCCAUGUAGGACUAUUCCUGAGUUUU”, the “apparent Kd” value under setting [3] is 12.4 nM and the “apparent Kd” value under setting [4] is 9.82 nM.
Consider “GCACUGGAUGUAGGAUAUCAGGACGAUAAGUCCUGAGAAGGACAUGAGGAUCACCCAUGUAAAACUUCACCAGUGCAUAAUAUA”, for which the “apparent Kd” value runs as follows: under setting [1], 13.3 nM; under setting [2], 15.9 nM.
For “AAAAGUAGAGGAUAUACAUGAGGAUCACCCAUGUAGAAAGGAAGUAUAUAUAUGGCGUGUAGAAGGCUGCAUGA”, the “apparent Kd” value was found to be 34.5 nM under setting [1] and 32.2 nM under setting [2].
In the same order, the values of “UAUGUGUCAGGAUAUUAGUAGUAAAUAAAUAAAAUUAUUACUGAGAAGGGACAUGAGGAUCACCCAUGUGCCUC” are 32.8 nM and 354 nM.
“AUUGUAUAGGAAGGAUAUAGAAUAUUAUUUUAACAUGAGGAUCACCCAUGUAACCUUAUGUGUAGCUAGAAGGUCCAUUUAUUA”: the “apparent Kd” value turned out to be 99.6 nM under setting [1] and 150 nM under setting [2].
Take “AGAGACUUGGGAGGAUAUGCCUGAUGGACACGGGCAGAAGGCCCAAACAUGAGGAUCACCCAUGUAUCUACGCCUUGAACGGGC”: the “apparent Kd” value is 236 nM under setting [3] and 17.7 nM under setting [4].
Turning to “UUUUACGUUUCGUAGCAGUGUCAUCGAGAAGGCCCUGACAUGAGGAUCACCCAUGUUGUUACAUGGGAGGAUAUCGAUGAUUUU”, the “apparent Kd” value is 16.4 nM under setting [3] and 5.21 nM under setting [4].
With “ACUAUACGAGGAUAUACUGUCAGUACUCAGAGGUUAAUGUGACAUGAGGAUCACCCAUGUAGAAGGCGUUUACU”, the “apparent Kd” value stood at 28.9 nM under setting [1] and 31.3 nM under setting [2].
Consider “AUCGAACAUGAGGAUCACCCAUGUUAGGAUAUUGGAUAGCGCGCUGGUGUAGUGUAUCCAAGAAGGGACUGGUG”, for which the “apparent Kd” value under setting [1] stood at 66.5 nM and the “apparent Kd” value under setting [2] came to 101 nM.
For the sequence “AAAUCGCAAGGAUAUCGUCAGUCUGACAUGAGGAUCACCCAUGUUAUCUUGGUAUCAGAGCGAGAAGGUGCAAAGU”, the “apparent Kd” value turned out to be 13 nM under setting [1] and 13.9 nM under setting [2].
The matching figures for “CCGGGCUAGGAGAAGGGCUAGAGUGUGAUAUAUUUGCCCGCGAGCACAUGAGGAUCACCCAUGUAGCAGGAUAUCCAAGCCGGU”: 7.25 nM and 21.2 nM.
In the same order, the values of “GUGCGUGGCUAGGAUAUUGUGGAGUUUAGUCAGCGAGAAGGGACUACAUGAGGAUCACCCAUGUGUAGUUGCUC” are 212 nM and 198 nM.
The matching figures for “AAUAUGUUGCAGAAGGCUAUAUUGUUGUAGUACCUCAUGACAUGAGGAUCACCCAUGUUUUUGUUGGAGGAUAUGCAAUAUAUU”: 7.32 nM and 7.07 nM.
With “UUGGCCGUCGUAGGAUAUGUAGGAUAUUCCUACAUGAGGAUCACCCAUGUUGACAUGGAAGAAGGACAGAAGGACGAUGUCCAU”, the “apparent Kd” value runs as follows: under setting [3], 365 nM; under setting [4], 4.87 nM.
Regarding “GUAUAUAUGUGGUACAUGAGGAUCACCCAUGUGUCUUUACAUGAGGAUAUGGAUUCUAAUUGGAUCCAGAAGGCAUGUAUAUAC”, the “apparent Kd” value under setting [3] was found to be 33 nM and the “apparent Kd” value under setting [4] was found to be 23.7 nM.
In the same order, the values of “UUGGACGUCGUAGGAUAUGUAGGAUAUUCCUACAUGAGGAUCACCCAUGUUGACAUGGAAGAAGGACAAAAGGACGAUGUCCAU” are 377 nM and 9.05 nM.
Turning to “AUAAUUUUAUUUUUCUAUUAUAUCAGAAGGCAUUACAUGAGGAUCACCCAUGUUUUGGAUAGUAAUGAGGAUAUGAUAUGGUUA”, the “apparent Kd” value is, setting by setting: under setting [1], 11.1 nM; under setting [2], 28.2 nM.
In the same order, the values of “AAAUUAAGAUGAGGAUAUUGACAUGAGGAUCACCCAUGUAUUUGGGAAUGUUUACUGAAUUCUUACAAGAAGGUAUACGAACUU” are 206 nM and 134 nM.
In the same order, the values of “CAAAGGGAAGGAUAUACAUCAGGCGACCUGGUGGGCACCUAACAUGAGGAUCACCCAUGUAGAAGGUCCAGGGA” are 22.4 nM and 14.9 nM.
On to “UUUGACGUCGUAGGAUAUGUAGGAUAUUCCUACAUGAGGAUCACCCAUGUUGACAUGGAAGAAGGACAGAAGGACGAUGUCCAU”, for which the “apparent Kd” value under setting [3] amounted to 304 nM and the “apparent Kd” value under setting [4] is 5.56 nM.
For the sequence “AAAAGGCUAGGAUAUACAUGAGGAUCACCCAUGUGAGGGCACGGCCGGCGCGGGCCCGGUAGAAGGAGUCAAAA”, the “apparent Kd” value by setting is: under setting [1], 18.4 nM; under setting [2], 17.6 nM.
Take “GGGUACAUCGGAGGAUAUCAUGUAAAUACAUGAGGAUCACCCAUGUCGAUGGUGACAUCGGAGAUUGAGAAGGCCGAUGUACCG”: the “apparent Kd” value under setting [3] stood at 245 nM and the “apparent Kd” value under setting [4] is 9.37 nM.
Consider “UGCACCAACGAGAAGGCACAGAUCCAGCUCUUGACAUGAGGAUCACCCAUGUGAGGAUAUCGUAGGUGCGAUUUGGGACAAUCU”, for which the “apparent Kd” value reads like this: under setting [1], 11 nM; under setting [2], 91.8 nM.
The matching figures for “AGCUGACGAGGAUAUACAUGAGGAUCACCCAUGUUGGUUCAGCGACGAUAGUCGCAAUGUAGAAGGUGUCAGCU”: 126 nM and 664 nM.
